Measurements taken from ChEMBL document CHEMBL1764963, “In vitro and QSAR studies of cucurbitacins on HepG2 and HSC-T6 liver cell lines” (Bioorg Med Chem, 2011).

How the values were obtained:
[1] = Cytotoxicity against rat HSC-T6 cell after 24 hrs by MTT assay; format: cell-based; conditions: Rattus norvegicus, HSC-T6, 24 h
HepG2 [2] = experiment: Cytotoxicity against human HepG2 cells after 24 hrs assessed as inhibition of cell viability by MTT assay; format: cell-based; conditions: Homo sapiens, HepG2, 24 h
[3] = Ratio of IC50 to EC50 for antiproliferative activity in rat HSC-T6 cells; format: functional
[4] = Antiproliferative activity against serum-stimulated rat HSC-T6 cells after 24 hrs by MTT assay; format: functional, cell-based; conditions: HSC-T6, 24 h
HepG2 [5] = experiment: Hepatoprotective activity in human HepG2 cells assessed as inhibition of CCl4-induced toxicity after 24 hrs by MTT assay; format: functional, cell-based; parameters: Activity: scale not given: the % may be the effect or the level left; conditions: for EC50: Homo sapiens, HepG2, 24 h
HepG2 [6] = experiment: Ratio of IC50 to EC50 for hepatoprotective activity in human HepG2 cells; format: functional
HepG2 [7] = experiment: Hepatoprotective activity in human HepG2 cells assessed as protection against cell damage after 24 hrs by MTT assay; format: functional
HepG2 [8] = experiment: Ratio of IC50 for human HepG2 cells to IC50 for human HeLa cells
In short: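 Both lines (HepG2 grown 10 days, HeLa 7 days, in EMEM/10% FBS) seeded 24 h in 2% FBS at 30,000 and 15,000 cells/ml. Five-fold serial dilutions over 5 wells for 24 h. Viability by MTT at 570 nm versus cell-free and untreated controls. IC50 derived from log IC50. Ratio taken of the two IC50 values.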

HeLa = experiment: Cytotoxicity against human HeLa cells after 24 hrs by MTT assay; format: functional, cell-based
[9] = Inhibition of hyaluronidase activity at 71.68 mM
[10] = test system: Radical scavenging activity; experiment: Antioxidant activity assessed as DPPH radical scavenging activity at 64 uM after 10 mins; format: functional

SMILES | IC50 [1] | IC50 (HepG2 [2]) | Ratio IC50/EC50 [3] | EC50 [4] | EC50 (HepG2 [5]) | Ratio IC50/EC50 (HepG2 [6]) | Activity (HepG2 [7]) | Ratio IC50 (HepG2 [8]) | IC50 (HeLa) | Activity (HepG2 [5]) | inhibition (INH) (HepG2 [5]) | inhibition [9] | inhibition [10]
COC1=C[C@@H]2C(=CC[C@@H]3[C@@]2(C)C(=O)C[C@]2(C)[C@@H]([C@@](C)(O)C(=O)/C=C/C(C)(C)OC(C)=O)[C@H](O)C[C@@]32C)C(C)(C)C1=O | 2.83 µM | 12 µM | 35 | 0.08 µM | 2.4 µM | 5 | 40% |  |  |  |  |  | 
CC(=O)OC(C)(C)/C=C/C(=O)[C@](C)(O)[C@H]1[C@H](O)C[C@@]2(C)[C@@H]3CC=C4[C@@H](C=C(O[C@@H]5O[C@H](CO)[C@@H](O)[C@H](O)[C@H]5O)C(=O)C4(C)C)[C@]3(C)C(=O)C[C@]12C | 102 µM | 227 µM | 31 | 3.28 µM | 45.3 µM | 5 | 40% | 6 | 37 µM |  |  |  | 
CC(C)OC1=C[C@@H]2C(=CC[C@@H]3[C@@]2(C)C(=O)C[C@]2(C)[C@@H]([C@@](C)(O)C(=O)/C=C/C(C)(C)O)[C@H](O)C[C@@]32C)C(C)(C)C1=O | 2.53 µM | 7.33 µM | 10 | 0.25 µM |  |  | 40% |  |  | <50% |  |  | 
COC1=C[C@@H]2C(=CC[C@@H]3[C@@]2(C)C(=O)C[C@]2(C)[C@@H]([C@@](C)(O)C(=O)/C=C/C(C)(C)OC(C)=O)[C@H](OC(C)=O)C[C@@]32C)C(C)(C)C1=O | 11.5 µM | 26 µM | 13 | 0.91 µM | 5.2 µM | 5 | 40% | 8 | 3.2 µM |  |  |  | 
CCCOC1=C[C@@H]2C(=CC[C@@H]3[C@@]2(C)C(=O)C[C@]2(C)[C@@H]([C@@](C)(O)C(=O)/C=C/C(C)(C)O)[C@H](O)C[C@@]32C)C(C)(C)C1=O | 2.47 µM | 5 µM | 8 | 0.33 µM |  |  | 40% |  |  | <50% |  |  | 
COC1=C[C@@H]2C(=CC[C@@H]3[C@@]2(C)C(=O)C[C@]2(C)[C@@H]([C@@](C)(O)C(=O)/C=C/C(C)(C)O)[C@H](O)C[C@@]32C)C(C)(C)C1=O | 6.37 µM | 15 µM | 60 | 0.11 µM | 5.25 µM | 3 | 40% |  |  |  | 74% |  | 
CCCCC1C(=O)N(c2ccccc2)N(c2ccccc2)C1=O |  |  |  |  |  |  |  |  |  |  |  | 50% | 
CC(C)(O)/C=C/C(=O)[C@](C)(O)[C@H]1[C@H](O)C[C@@]2(C)[C@@H]3CC=C4[C@@H](C[C@H](O)C(=O)C4(C)C)[C@]3(C)C(=O)C[C@]12C [CUCURBITACIN D] | 26 µM | 77.3 µM | 379 | 0.07 µM | 9 µM | 9 | 40% | 107 | 0.7 µM |  | 74% |  | 
CC(=O)OC(C)(C)/C=C/C(=O)[C@](C)(O)[C@H]1[C@H](O)C[C@@]2(C)[C@@H]3CC=C4[C@@H](C=C(OC(C)C)C(=O)C4(C)C)[C@]3(C)C(=O)C[C@]12C | 2.5 µM | 4.27 µM | 8 | 0.32 µM |  |  | 40% |  |  |  |  |  | 
CCOC1=C[C@@H]2C(=CC[C@@H]3[C@@]2(C)C(=O)C[C@]2(C)[C@@H]([C@@](C)(O)C(=O)/C=C/C(C)(C)OC(C)=O)[C@H](O)C[C@@]32C)C(C)(C)C1=O | 3.5 µM | 5.1 µM | 13 | 0.27 µM |  |  | 40% | 5 | 1.1 µM | <50% |  |  | 
O=C1O[C@H]([C@@H](O)CO)C(O)=C1O |  |  |  |  |  |  |  |  |  |  |  |  | 50%
